# Assays:
# Assay type in all cases: cell-based, human
# [1] = system: DLBCL cells with SIRT3 shRNA; assay: Rescue of autophagy; conditions: DMKG 4 mM for 3-4 hr
# Outline: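 DLBCL cells carrying SIRT3 or control shRNA were incubated with test compound (4 mM) for 3-4 hr, then collected for Western blot with LC3 and SIRT3 antibodies. Detection used a peroxidase-conjugated secondary antibody and enhanced chemiluminescence. LC3II/LC3I ratios were obtained by densitometry and normalized to control cells.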
# [2] = system: SIRT3 depleted Karpas 422 cells; assay: Rescue of proliferation arrest caused by SIRT3 depletion; conditions: Karpas 422, 4-day exposure
# Outline: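 Karpas 422 cells were infected with YFP-carrying lentivirus bearing SIRT3 or control shRNA and exposed for 4 days to test compounds, alone or combined. Viable YFP+ (transduced) and YFP− (non-transduced) populations were quantified by flow cytometry. Abundance was normalized to the first time point.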
# [3] = system: SIRT3 depleted HBL1 cells; assay: Rescue of proliferation arrest caused by SIRT3 depletion; conditions: HBL1, Figure S5D
# [4] = system: SIRT3 depleted OCI-LY1 cells; assay: as above; conditions: OCI-LY1, Figure S5C
SMILES,Rescue of LC3II/LC3I ratios (autophagy) after SIRT3 depletion [1],Rescue of proliferation arrest caused by SIRT3 depletion [2],Rescue of proliferation arrest caused by SIRT3 depletion [3],Rescue of proliferation arrest caused by SIRT3 depletion [4]
"COC(=O)CCC(=O)C(=O)OC [DMKG, dimethyl-αKG]",rescued LC3II/LC3I ratios,DMKG alone rescued,required both DMKG and MP,DMKG alone rescued
"COC(=O)C(C)=O [MP, methyl-pyruvate]",,,required both DMKG and MP,

# — PMC7534582 (Cancer cell, 2019)
